Data from ChEMBL document CHEMBL4043295, “Marbostat-100 Defines a New Class of Potent and Selective Antiinflammatory and Antirheumatic Histone Deacetylase 6 Inhibitors” (J Med Chem, 2018).
The source made the active and inactive calls. The rule behind the calls is not given here.

Experiments:
Mus musculus [1] = test: Antiarthritic activity in DBA/1J mouse collagen-induced arthritis model assessed as decrease in bone erosion in joints at 30 mg/kg, ip administered every morning for 12 to 14 days; format: functional, organism-based
How it was run: (§1)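 Collagen type II-induced arthritis in mice, treated at 30 mg/kg versus vehicle. Arthritic paws were assessed histologically for synovial inflammation, cellular invasion, cartilage degradation and bone erosion.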

Mus musculus [2] = test: Toxicity in DBA/1J mouse collagen-induced arthritis model assessed as effect on white blood cell count at 30 mg/kg, ip administered every morning for 12 to 14 days measured post last dose relative to vehicle-treated control; format: organism-based; details: in vivo
Mus musculus [3] = test: Antiarthritic activity in DBA/1J mouse collagen-induced arthritis model assessed as decrease in cellular invasion at 30 mg/kg, ip administered every morning for 12 to 14 days; format: functional, organism-based; how it was run: as §1
HEL = test: Cell cycle arrest in human HEL cells at 5 to 1000 nM after 24 hrs by propidium iodide staining-based flow cytometric method; format: functional
Mus musculus [4] = test: Toxicity in DBA/1J mouse collagen-induced arthritis model assessed as effect on hemoglobin concentration at 30 mg/kg, ip administered every morning for 12 to 14 days measured post last dose relative to vehicle-treated control; format: organism-based; details: in vivo
Jurkat = test: Cell cycle arrest in human Jurkat cells at 5 to 1000 nM after 24 hrs by propidium iodide staining-based flow cytometric method; format: functional
[5] = biological target: T1, Protein deacetylase HDAC6 (Homo sapiens) (UniProt Q9UBN7); details: 5 to 1000 nM
T1 sequence (whole entry): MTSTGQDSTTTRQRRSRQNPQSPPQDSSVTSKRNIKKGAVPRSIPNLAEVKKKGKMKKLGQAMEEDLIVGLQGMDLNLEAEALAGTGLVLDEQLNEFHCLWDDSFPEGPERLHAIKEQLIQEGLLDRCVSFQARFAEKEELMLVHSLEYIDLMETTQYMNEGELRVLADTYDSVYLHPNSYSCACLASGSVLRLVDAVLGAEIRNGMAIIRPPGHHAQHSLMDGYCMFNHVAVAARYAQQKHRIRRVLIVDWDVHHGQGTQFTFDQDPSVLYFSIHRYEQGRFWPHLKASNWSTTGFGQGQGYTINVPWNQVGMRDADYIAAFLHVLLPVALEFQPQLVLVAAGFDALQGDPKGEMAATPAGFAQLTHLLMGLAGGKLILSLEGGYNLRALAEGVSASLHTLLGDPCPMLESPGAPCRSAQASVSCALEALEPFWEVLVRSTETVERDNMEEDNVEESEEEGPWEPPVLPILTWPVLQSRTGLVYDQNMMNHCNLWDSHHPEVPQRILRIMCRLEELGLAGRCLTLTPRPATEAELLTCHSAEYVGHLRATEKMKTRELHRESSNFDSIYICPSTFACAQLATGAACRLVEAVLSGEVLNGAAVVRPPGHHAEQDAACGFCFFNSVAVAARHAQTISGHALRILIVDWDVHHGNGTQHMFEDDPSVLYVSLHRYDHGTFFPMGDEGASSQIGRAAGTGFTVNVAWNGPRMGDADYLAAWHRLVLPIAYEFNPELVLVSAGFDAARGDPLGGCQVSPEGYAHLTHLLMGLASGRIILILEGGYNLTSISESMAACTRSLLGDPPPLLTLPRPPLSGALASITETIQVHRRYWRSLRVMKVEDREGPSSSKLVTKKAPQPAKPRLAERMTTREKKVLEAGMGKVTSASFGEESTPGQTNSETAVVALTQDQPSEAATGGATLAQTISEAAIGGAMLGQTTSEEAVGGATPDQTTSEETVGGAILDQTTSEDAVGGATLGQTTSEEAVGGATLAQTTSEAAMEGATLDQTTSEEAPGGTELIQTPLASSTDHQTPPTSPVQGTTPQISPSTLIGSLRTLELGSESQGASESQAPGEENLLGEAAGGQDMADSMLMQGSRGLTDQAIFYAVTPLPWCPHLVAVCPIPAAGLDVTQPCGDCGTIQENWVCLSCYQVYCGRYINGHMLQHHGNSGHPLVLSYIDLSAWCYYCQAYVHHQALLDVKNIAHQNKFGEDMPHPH

Mus musculus [6] = test: In vivo inhibition of HDAC6 in DBA/1J mouse assessed as induction of tubulin acetylation in kidney at 0.6 mg […] by Western blot method; format: functional, organism-based
How it was run: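 Male DBA/1J mice received 0.6 mg inhibitor; organs were collected 2.5 h later and stored at −80 °C. Liver and kidney lysates were immunoblotted for acetylated tubulin and compared with untreated controls. Representative of at least two experiments.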

Histone deacetylase 8 = biological target: T2, Histone deacetylase 8 (Homo sapiens, UniProt Q9BY41); test: Inhibition of recombinant human C-terminal His-tagged HDAC8 (1 to 377 residues) expressed in baculovirus-infected insect cells using RHK(Ac)K(Ac)AMC as substrate after 60 mins by fluorimeter
T2 sequence (Q9BY41 whole entry): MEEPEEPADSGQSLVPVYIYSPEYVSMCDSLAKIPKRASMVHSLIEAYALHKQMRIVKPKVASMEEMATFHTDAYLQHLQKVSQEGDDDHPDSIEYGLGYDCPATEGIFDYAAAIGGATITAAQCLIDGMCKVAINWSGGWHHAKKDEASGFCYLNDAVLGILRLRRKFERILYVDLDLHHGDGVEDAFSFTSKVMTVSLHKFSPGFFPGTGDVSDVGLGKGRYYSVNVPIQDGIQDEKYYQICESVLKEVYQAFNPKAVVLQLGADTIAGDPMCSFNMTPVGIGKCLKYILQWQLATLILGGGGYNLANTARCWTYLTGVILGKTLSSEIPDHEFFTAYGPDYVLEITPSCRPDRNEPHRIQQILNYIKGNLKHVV

Mus musculus [7] = test: Antiarthritic activity in DBA/1J mouse collagen-induced arthritis model assessed as loss of body weight at 30 mg/kg, ip administered every morning for 1 week measured during compound dosing; format: functional, organism-based
[8] = biological target: T1, Protein deacetylase HDAC6 (Homo sapiens); details: 50 nM
PBMC = test: Induction of apoptosis in human PBMC at 50 to 1000 nM after 24 hrs by Annexin V/propidium iodide staining-based flow cytometric method; format: cell-based; details: 1 µM
[9] = biological target: T1, Protein deacetylase HDAC6 (Homo sapiens); details: 50 nM; remark: listed apart in the source
[10] = biological target: T1, Protein deacetylase HDAC6 (Homo sapiens); details: 5 to 1000 nM; remark: listed apart in the source
[11] = biological target: T1, Protein deacetylase HDAC6 (Homo sapiens); details: 5 to 1000 nM; remark: listed apart in the source

- inhibition [5]: Active
- Ki (Histone deacetylase 8): 0.173 µM
- inhibition [8]: Active
- inhibition [9]: Active
- inhibition [10]: Active
- inhibition [11]: Active
SMILES: CN1C(=O)C2CN(Cc3c2c2ccccc2n3Cc2ccc(C(=O)NO)cc2)C1=O (stereo not given)
- Activity (Mus musculus [1]): Active
- Activity (Mus musculus [2]): Non-Toxic
- Activity (Mus musculus [3]): Active
- Activity (HEL): inactive
- Activity (Mus musculus [4]): Non-Toxic
- Activity (Jurkat): inactive
- inhibition (Mus musculus [6]): Active
- Activity (Mus musculus [7]): Active
- Activity (PBMC): Non-Toxic
